Measured values from ChEMBL document CHEMBL1932999, “Increased susceptibility to resveratrol of Helicobacter pylori strains isolated from patients with gastric carcinoma” (2011).
In brackets after ≈: the same amount, converted by molar mass.

Experiments:
Helicobacter pylori [1] = assay: Antibacterial activity against CagA-deficient Helicobacter pylori G204 isolated from chronic gastritis patient after 48 hrs compound exposure followed by incubation on Columbia-blood agar plate for 3 to 5 days; type: functional
Outline: (§1)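 Compound dissolved in water with 4% DMSO, filter-sterilized, and serially twofold diluted in Brucella broth with 10% bovine fetal serum. Inoculum from 48 h microaerobic Brucella agar-BFS cultures, added at approximately 10^6 CFU/mL final. Broth incubated microaerobically at 37 °C for 24 or 48 h, then each dilution subcultured onto Columbia-blood agar. MBC is the lowest concentration with no growth on subculture. Triplicate; mean ± SD.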

Helicobacter pylori [2] = assay: Bactericidal activity against CagA-expressing Helicobacter pylori G39 isolated from chronic gastritis patient compound exposure followed by incubation on Columbia-blood agar plate for 3 to 5 days; type: functional, organism-based; settings: TDE = time-dependent effect
Outline: (§2)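 Broth microdilution MBC against clinical H. pylori isolates (cagA by PCR; stocks kept frozen in Columbia broth with 20% glycerol). Compound dissolved in water with 4% DMSO, filter-sterilized, double diluted in Brucella broth with 10% fetal bovine serum. Inoculum about 10^6 CFU/mL from 48 h microaerobic Brucella agar-BFS cultures. Plates held microaerobically at 37 °C for 24 and 48 h. Each well was then spotted onto Columbia-blood agar for 3-5 days. MBC is the lowest concentration giving no regrowth. Triplicate, mean ± SD.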

Helicobacter pylori [3] = assay: Bactericidal activity against CagA-deficient Helicobacter pylori NS23 isolated from chronic gastritis patient compound exposure followed by incubation on Columbia-blood agar plate for 3 to 5 days; type: functional, organism-based; settings: TDE = time-dependent effect; outline: as §2
Helicobacter pylori [4] = assay: Antibacterial activity against CagA-deficient Helicobacter pylori NS23 isolated from chronic gastritis patient after 48 hrs compound exposure followed by incubation on Columbia-blood agar plate for 3 to 5 days; type: functional; outline: as §1
Helicobacter pylori [5] = assay: Bactericidal activity against CagA-expressing Helicobacter pylori MDO21 isolated from chronic gastritis patient compound exposure followed by incubation on Columbia-blood agar plate for 3 to 5 days; type: functional, organism-based; settings: TDE = time-dependent effect; outline: as §2
Helicobacter pylori [6] = assay: Antibacterial activity against CagA-expressing Helicobacter pylori 10Kb isolated from gastric carcinoma patient after 48 hrs compound exposure followed by incubation on Columbia-blood agar plate for 3 to 5 days; type: functional; outline: as §1
Helicobacter pylori [7] = assay: Bactericidal activity against CagA-expressing Helicobacter pylori MD6 isolated from chronic gastritis patient compound exposure followed by incubation on Columbia-blood agar plate for 3 to 5 days; type: functional, organism-based; settings: TDE = time-dependent effect; outline: as §2
Helicobacter pylori [8] = assay: Antibacterial activity against CagA-expressing Helicobacter pylori 10K isolated from gastric carcinoma patient after 24 hrs compound exposure followed by incubation on Columbia-blood agar plate for 3 to 5 days; type: functional; outline: as §1
Helicobacter pylori [9] = assay: Antibacterial activity against CagA-expressing Helicobacter pylori CCUG17874 isolated from chronic gastritis patient after 24 hrs compound exposure followed by incubation on Columbia-blood agar plate for 3 to 5 days; type: functional; outline: as §1
Helicobacter pylori [10] = assay: Bactericidal activity against CagA-deficient Helicobacter pylori G104 isolated from chronic gastritis patient compound exposure followed by incubation on Columbia-blood agar plate for 3 to 5 days; type: functional, organism-based; settings: TDE = time-dependent effect; outline: as §2
Helicobacter pylori [11] = assay: Antibacterial activity against CagA-deficient Helicobacter pylori G12 isolated from chronic gastritis patient after 48 hrs compound exposure followed by incubation on Columbia-blood agar plate for 3 to 5 days; type: functional; outline: as §1
Helicobacter pylori [12] = assay: Antibacterial activity against CagA-expressing Helicobacter pylori 4Cb isolated from gastric carcinoma patient after 48 hrs compound exposure followed by incubation on Columbia-blood agar plate for 3 to 5 days; type: functional; outline: as §1
Helicobacter pylori [13] = assay: Antibacterial activity against CagA-expressing Helicobacter pylori SI10 isolated from chronic gastritis patient after 24 hrs compound exposure followed by incubation on Columbia-blood agar plate for 3 to 5 days; type: functional; outline: as §2
Helicobacter pylori [14] = assay: Antibacterial activity against CagA-expressing Helicobacter pylori G27 isolated from chronic gastritis patient after 48 hrs compound exposure followed by incubation on Columbia-blood agar plate for 3 to 5 days; type: functional; outline: as §1
Helicobacter pylori [15] = assay: Bactericidal activity against CagA-deficient Helicobacter pylori G50 isolated from chronic gastritis patient compound exposure followed by incubation on Columbia-blood agar plate for 3 to 5 days; type: functional, organism-based; settings: TDE = time-dependent effect; outline: as §2
Helicobacter pylori [16] = assay: Antibacterial activity against CagA-deficient Helicobacter pylori NS23 isolated from chronic gastritis patient after 24 hrs compound exposure followed by incubation on Columbia-blood agar plate for 3 to 5 days; type: functional; outline: as §1
Helicobacter pylori [17] = assay: Bactericidal activity against CagA-deficient Helicobacter pylori G12 isolated from chronic gastritis patient compound exposure followed by incubation on Columbia-blood agar plate for 3 to 5 days; type: functional, organism-based; settings: TDE = time-dependent effect; outline: as §2
Helicobacter pylori [18] = assay: Bactericidal activity against CagA-expressing Helicobacter pylori 328 isolated from chronic gastritis patient compound exposure followed by incubation on Columbia-blood agar plate for 3 to 5 days; type: functional, organism-based; settings: TDE = time-dependent effect; outline: as §2
Helicobacter pylori [19] = assay: Antibacterial activity against CagA-deficient Helicobacter pylori G104 isolated from chronic gastritis patient after 24 hrs compound exposure followed by incubation on Columbia-blood agar plate for 3 to 5 days; type: functional; outline: as §1
Helicobacter pylori [20] = assay: Antibacterial activity against CagA-deficient Helicobacter pylori Ba142 isolated from chronic gastritis patient after 24 hrs compound exposure followed by incubation on Columbia-blood agar plate for 3 to 5 days; type: functional; outline: as §1
Helicobacter pylori [21] = assay: Bactericidal activity against CagA-deficient Helicobacter pylori G21b isolated from chronic gastritis patient compound exposure followed by incubation on Columbia-blood agar plate for 3 to 5 days; type: functional, organism-based; settings: TDE = time-dependent effect; outline: as §2
Helicobacter pylori [22] = assay: Antibacterial activity against CagA-expressing Helicobacter pylori MDO21 isolated from chronic gastritis patient after 48 hrs compound exposure followed by incubation on Columbia-blood agar plate for 3 to 5 days; type: functional; outline: as §1
Helicobacter pylori [23] = assay: Antibacterial activity against CagA-expressing Helicobacter pylori 18K7 isolated from gastric carcinoma patient after 48 hrs compound exposure followed by incubation on Columbia-blood agar plate for 3 to 5 days; type: functional; outline: as §1
Helicobacter pylori [24] = assay: Antibacterial activity against CagA-expressing Helicobacter pylori 1C1 isolated from gastric carcinoma patient after 48 hrs compound exposure followed by incubation on Columbia-blood agar plate for 3 to 5 days; type: functional; outline: as §1
Helicobacter pylori [25] = assay: Antibacterial activity against CagA-deficient Helicobacter pylori G50 isolated from chronic gastritis patient after 24 hrs compound exposure followed by incubation on Columbia-blood agar plate for 3 to 5 days; type: functional; outline: as §1
Helicobacter pylori [26] = assay: Antibacterial activity against CagA-deficient Helicobacter pylori G12 isolated from chronic gastritis patient after 24 hrs compound exposure followed by incubation on Columbia-blood agar plate for 3 to 5 days; type: functional; outline: as §1
Helicobacter pylori [27] = assay: Antibacterial activity against CagA-deficient Helicobacter pylori G21b isolated from chronic gastritis patient after 48 hrs compound exposure followed by incubation on Columbia-blood agar plate for 3 to 5 days; type: functional; outline: as §1
Helicobacter pylori [28] = assay: Antibacterial activity against CagA-expressing Helicobacter pylori Ma01 isolated from chronic gastritis patient after 48 hrs compound exposure followed by incubation on Columbia-blood agar plate for 3 to 5 days; type: functional; outline: as §1
Helicobacter pylori [29] = assay: Bactericidal activity against CagA-deficient Helicobacter pylori Ba142 isolated from chronic gastritis patient compound exposure followed by incubation on Columbia-blood agar plate for 3 to 5 days; type: functional, organism-based; settings: TDE = time-dependent effect; outline: as §2
Helicobacter pylori [30] = assay: Antibacterial activity against CagA-expressing Helicobacter pylori 17C7 isolated from gastric carcinoma patient after 48 hrs compound exposure followed by incubation on Columbia-blood agar plate for 3 to 5 days; type: functional; outline: as §1
Helicobacter pylori [31] = assay: Antibacterial activity against CagA-expressing Helicobacter pylori G39 isolated from chronic gastritis patient after 24 hrs compound exposure followed by incubation on Columbia-blood agar plate for 3 to 5 days; type: functional; outline: as §1
Helicobacter pylori [32] = assay: Antibacterial activity against CagA-deficient Helicobacter pylori G50 isolated from chronic gastritis patient after 48 hrs compound exposure followed by incubation on Columbia-blood agar plate for 3 to 5 days; type: functional; outline: as §1
Helicobacter pylori [33] = assay: Antibacterial activity against CagA-expressing Helicobacter pylori G20 isolated from chronic gastritis patient after 48 hrs compound exposure followed by incubation on Columbia-blood agar plate for 3 to 5 days; type: functional; outline: as §1
Helicobacter pylori [34] = assay: Antibacterial activity against CagA-expressing Helicobacter pylori MD6 isolated from chronic gastritis patient after 24 hrs compound exposure followed by incubation on Columbia-blood agar plate for 3 to 5 days; type: functional; outline: as §1

Oc1ccc(/C=C/c2cc(O)cc(O)c2)cc1 [RESVERATROL]
MBC (Helicobacter pylori [1]): 648 µg/mL (≈ 2840 µM)
Activity (Helicobacter pylori [2]): tde
Activity (Helicobacter pylori [3]): tde
MBC (Helicobacter pylori [4]): 147 µg/mL (≈ 644 µM)
Activity (Helicobacter pylori [5]): tde
MBC (Helicobacter pylori [6]): 147 µg/mL (≈ 644 µM)
Activity (Helicobacter pylori [7]): tde
MBC (Helicobacter pylori [8]): 74 µg/mL (≈ 324 µM)
MBC (Helicobacter pylori [9]): 589 µg/mL (≈ 2580 µM)
Activity (Helicobacter pylori [10]): tde
MBC (Helicobacter pylori [11]): 324 µg/mL (≈ 1420 µM)
MBC (Helicobacter pylori [12]): 147 µg/mL (≈ 644 µM)
MBC (Helicobacter pylori [13]): 589 µg/mL (≈ 2580 µM)
MBC (Helicobacter pylori [14]): 295 µg/mL (≈ 1290 µM)
Activity (Helicobacter pylori [15]): tde
MBC (Helicobacter pylori [16]): 147 µg/mL (≈ 644 µM)
Activity (Helicobacter pylori [17]): tde
Activity (Helicobacter pylori [18]): tde
MBC (Helicobacter pylori [19]): 295 µg/mL (≈ 1290 µM)
MBC (Helicobacter pylori [20]): 295 µg/mL (≈ 1290 µM)
Activity (Helicobacter pylori [21]): tde
MBC (Helicobacter pylori [22]): 295 µg/mL (≈ 1290 µM)
MBC (Helicobacter pylori [23]): 147 µg/mL (≈ 644 µM)
MBC (Helicobacter pylori [24]): 80 µg/mL (≈ 350 µM)
MBC (Helicobacter pylori [25]): 295 µg/mL (≈ 1290 µM)
MBC (Helicobacter pylori [26]): 648 µg/mL (≈ 2840 µM)
MBC (Helicobacter pylori [27]): 295 µg/mL (≈ 1290 µM)
MBC (Helicobacter pylori [28]): 589 µg/mL (≈ 2580 µM)
Activity (Helicobacter pylori [29]): tde
MBC (Helicobacter pylori [30]): 37 µg/mL (≈ 162 µM)
MBC (Helicobacter pylori [31]): 640 µg/mL (≈ 2800 µM)
MBC (Helicobacter pylori [32]): 295 µg/mL (≈ 1290 µM)
MBC (Helicobacter pylori [33]): 640 µg/mL (≈ 2800 µM)
MBC (Helicobacter pylori [34]): 589 µg/mL (≈ 2580 µM)
